Data from ChEMBL document CHEMBL1139044, “Design and synthesis of furoxan-based nitric oxide-releasing glucocorticoid derivatives with potent anti-inflammatory activity and improved safety” (2007).
Active and inactive are the calls of the source. The rule behind the calls is not given here.

Assays:
Mus musculus [1] = experiment: Antiinflammatory activity in mouse assessed as inhibition of xylene induced ear edema; assay type: functional, organism-based
Rattus norvegicus [2] = experiment: Anti-acute-inflammatory activity in rat assessed as carrageenan induced paw edema volume at 21.7 mg/kg after 1 hr; assay type: functional
Summary of the method: (§1)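 Rats, n = 8 per group, with CMC-Na as the vehicle control. Paw swelling was induced with carrageenan, and edema volume (ml) was recorded hourly from 1 to 6 h. Significance was tested against the CMC-Na group.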

Rattus norvegicus [3] = experiment: Anti-acute-inflammatory activity in rat assessed as carrageenan induced paw edema volume at 21.7 mg/kg after 2 hrs; assay type: functional; summary of the method: as §1
Rattus norvegicus [4] = experiment: Anti-acute-inflammatory activity in rat assessed as carrageenan induced paw edema volume at 21.7 mg/kg after 3 hrs; assay type: functional; summary of the method: as §1
Rattus norvegicus [5] = experiment: Anti-acute-inflammatory activity in rat assessed as carrageenan induced paw edema volume at 21.7 mg/kg after 4 hrs; assay type: functional; summary of the method: as §1
Rattus norvegicus [6] = experiment: Anti-acute-inflammatory activity in rat assessed as carrageenan induced paw edema volume at 21.7 mg/kg after 5 hrs; assay type: functional; summary of the method: as §1
Rattus norvegicus [7] = experiment: Anti-acute-inflammatory activity in rat assessed as carrageenan induced paw edema volume at 21.7 mg/kg after 6 hrs; assay type: functional; summary of the method: as §1
Osteoblast [8] = experiment: Effect on alkaline phosphatase activity per 100 ml in SD mouse osteoblasts at 10 umol/L after 48 hrs […]; assay type: functional
Osteoclast [9] = experiment: Inhibition of survival rate of SD mouse osteoclasts at 10 umol/L after 48 hrs by TRAP assay; assay type: functional, cell-based
Osteoclast [10] = experiment: Increase in survival rate of SD mouse osteoclasts at 10 pmol/L to 100 nmol/L after 48 hrs by TRAP assay; assay type: functional, cell-based
Osteoblast [11] = experiment: Effect on alkaline phosphatase activity per 100 ml in SD mouse osteoblasts at 1 nmol/L after 48 hrs […]; assay type: functional
Osteoblast [12] = experiment: Effect on alkaline phosphatase activity per 100 ml in SD mouse osteoblasts at 1 pmol/L after 48 hrs […]; assay type: functional
Osteoclast [13] = experiment: Inhibition of survival rate of SD mouse osteoclasts at 100 nmol/L to 10 umol/L after 48 hrs by TRAP assay; assay type: functional, cell-based
Rattus norvegicus [14] = experiment: Antihypertension activity in SD rat assessed as heart rate at 43.4 mg/kg for 3 weeks
Rattus norvegicus [15] = experiment: Nitric oxide level in SD rat serum at 43.4 mg/kg for 3 weeks by nitrate reductase assay
Rattus norvegicus [16] = experiment: Antihypertension activity in SD rat assessed as systolic arterial pressure at 43.4 mg/kg for 3 weeks
Rattus norvegicus [17] = experiment: Antihypertension activity in SD rat assessed as diastolic arterial pressure at 43.4 mg/kg for 3 weeks
Osteoblast [18] = experiment: Effect on alkaline phosphatase activity per 100 ml in SD mouse osteoblasts at 0.1 pmol/L after 48 hrs […]
Rattus norvegicus [19] = experiment: Anti-acute-inflammatory activity in rat assessed as carrageenan induced paw edema volume at 23.2 mg/kg after 1 hr; assay type: functional; summary of the method: as §1
Rattus norvegicus [20] = experiment: Anti-acute-inflammatory activity in rat assessed as carrageenan induced paw edema volume at 23.2 mg/kg after 2 hrs; assay type: functional; summary of the method: as §1
Rattus norvegicus [21] = experiment: Anti-acute-inflammatory activity in rat assessed as carrageenan induced paw edema volume at 23.2 mg/kg after 3 hrs; assay type: functional; summary of the method: as §1
Rattus norvegicus [22] = experiment: Anti-acute-inflammatory activity in rat assessed as carrageenan induced paw edema volume at 23.2 mg/kg after 4 hrs; assay type: functional; summary of the method: as §1
Rattus norvegicus [23] = experiment: Anti-acute-inflammatory activity in rat assessed as carrageenan induced paw edema volume at 23.2 mg/kg after 5 hrs; assay type: functional; summary of the method: as §1
Rattus norvegicus [24] = experiment: Anti-acute-inflammatory activity in rat assessed as carrageenan induced paw edema volume at 23.2 mg/kg after 6 hrs; assay type: functional; summary of the method: as §1
Rattus norvegicus [25] = experiment: Anti-acute-inflammatory activity in rat assessed as carrageenan induced paw edema volume at 46.4 mg/kg after 1 hr; assay type: functional; summary of the method: as §1
Rattus norvegicus [26] = experiment: Anti-acute-inflammatory activity in rat assessed as carrageenan induced paw edema volume at 46.4 mg/kg after 2 hrs; assay type: functional; summary of the method: as §1
Rattus norvegicus [27] = experiment: Anti-acute-inflammatory activity in rat assessed as carrageenan induced paw edema volume at 46.4 mg/kg after 3 hrs; assay type: functional; summary of the method: as §1
Rattus norvegicus [28] = experiment: Anti-acute-inflammatory activity in rat assessed as carrageenan induced paw edema volume at 46.4 mg/kg after 4 hrs; assay type: functional; summary of the method: as §1
Rattus norvegicus [29] = experiment: Anti-acute-inflammatory activity in rat assessed as carrageenan induced paw edema volume at 46.4 mg/kg after 5 hrs; assay type: functional; summary of the method: as §1
Rattus norvegicus [30] = experiment: Anti-acute-inflammatory activity in rat assessed as carrageenan induced paw edema volume at 46.4 mg/kg after 6 hrs; assay type: functional; summary of the method: as §1
Rattus norvegicus [31] = experiment: Anti-acute-inflammatory activity in rat assessed as carrageenan induced paw edema volume at 92.9 mg/kg after 1 hr; assay type: functional; summary of the method: as §1
Rattus norvegicus [32] = experiment: Anti-acute-inflammatory activity in rat assessed as carrageenan induced paw edema volume at 92.9 mg/kg after 2 hrs; assay type: functional; summary of the method: as §1
Rattus norvegicus [33] = experiment: Anti-acute-inflammatory activity in rat assessed as carrageenan induced paw edema volume at 92.9 mg/kg after 3 hrs; assay type: functional; summary of the method: as §1
Rattus norvegicus [34] = experiment: Anti-acute-inflammatory activity in rat assessed as carrageenan induced paw edema volume at 92.9 mg/kg after 4 hrs; assay type: functional; summary of the method: as §1
Rattus norvegicus [35] = experiment: Anti-acute-inflammatory activity in rat assessed as carrageenan induced paw edema volume at 92.9 mg/kg after 5 hrs; assay type: functional; summary of the method: as §1
Rattus norvegicus [36] = experiment: Anti-acute-inflammatory activity in rat assessed as carrageenan induced paw edema volume at 92.9 mg/kg after 6 hrs; assay type: functional; summary of the method: as §1
Rattus norvegicus [37] = species on record: Rattus norvegicus; experiment: Anti-subacute-inflammatory activity in rat assessed as inhibition cotton pellet induced granuloma formation; assay type: functional, organism-based
Rattus norvegicus [38] = species on record: Rattus norvegicus; experiment: Antiinflammatory activity in rat assessed as inhibition of Freund's adjuvant induced arthritis; assay type: functional, organism-based
Mus musculus [39] = experiment: Antihypertension activity in SD mouse assessed as systolic arterial pressure at 92.9 mg/kg for 3 weeks; assay type: functional, Artery
Summary of the method: (§2)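 Animals were assigned to groups (n = 10) and dosed for 3 weeks, with CMC-Na as the vehicle group. Systolic pressure, diastolic pressure and heart rate were recorded 1 h after the last dose using a multi-channel tail-artery blood pressure system.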

Mus musculus [40] = experiment: Antihypertension activity in SD mouse assessed as diastolic arterial pressure at 92.9 mg/kg for 3 weeks; assay type: functional, Artery; summary of the method: as §2
Mus musculus [41] = experiment: Antihypertension activity in SD mouse assessed as heart rate at 92.9 mg/kg for 3 weeks; assay type: functional; summary of the method: as §2
Mus musculus [42] = experiment: Nitric oxide level in SD mouse serum at 92.9 mg/kg for 3 weeks by nitrate reductase assay; assay type: functional
Summary of the method: (§3)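 Animals were dosed for 3 weeks (n = 10) with a CMC-Na vehicle group. After the blood pressure readings, […] was drawn from the femoral artery and serum NO (µmol/L) was determined by nitrate reductase assay.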

Mus musculus [43] = experiment: Antihypertension activity in SD mouse assessed as systolic arterial pressure at 31 mg/kg for 3 weeks; assay type: functional, Artery; summary of the method: as §2
Mus musculus [44] = experiment: Antihypertension activity in SD mouse assessed as diastolic arterial pressure at 31 mg/kg for 3 weeks; assay type: functional, Artery; summary of the method: as §2
Mus musculus [45] = experiment: Antihypertension activity in SD mouse assessed as heart rate at 31 mg/kg for 3 weeks; assay type: functional; summary of the method: as §2
Mus musculus [46] = experiment: Nitric oxide level in SD mouse serum at 31 mg/kg for 3 weeks by nitrate reductase assay; assay type: functional; summary of the method: as §3

C[C@]12CCC(=O)C=C1CC[C@@H]1[C@@H]2[C@@H](O)C[C@@]2(C)[C@H]1CC[C@]2(O)C(=O)COC(=O)CCC(=O)OCCCCOc1no[n+]([O-])c1S(=O)(=O)c1ccccc1
Activity (Mus musculus [1]): Active

CC(CCOc1no[n+]([O-])c1S(=O)(=O)c1ccccc1)OC(=O)CCC(=O)OCC(=O)[C@@]1(O)CC[C@H]2[C@@H]3CCC4=CC(=O)CC[C@]4(C)[C@H]3[C@@H](O)C[C@@]21C (some centres not stated)
Activity (Mus musculus [1]): Active

C[C@]12CCC(=O)C=C1CC[C@@H]1[C@@H]2[C@@H](O)C[C@@]2(C)[C@H]1CC[C@]2(O)C(=O)CO [HYDROCORTISONE]
Activity (Rattus norvegicus [2]): 0.15 mL | Activity (Rattus norvegicus [3]): 0.25 mL | Activity (Rattus norvegicus [4]): 0.54 mL | Activity (Rattus norvegicus [5]): 0.85 mL | Activity (Rattus norvegicus [6]): 0.98 mL | Activity (Rattus norvegicus [7]): 1.02 mL | Activity (Osteoblast [8]): 2.26 U | Activity (Osteoclast [9]): Active | Activity (Osteoclast [10]): Active | Activity (Osteoblast [11]): 2.66 U | Activity (Osteoblast [12]): 2.69 U | Activity (Osteoclast [13]): Active | Activity (Rattus norvegicus [14]): 365.2 | Activity (Rattus norvegicus [15]): 28 µmol/L | Activity (Rattus norvegicus [16]): 156.7 mmHg | Activity (Rattus norvegicus [17]): 109.6 mmHg | Activity (Osteoblast [18]): 2.07 U

C[C@]12CCC(=O)C=C1CC[C@@H]1[C@@H]2[C@@H](O)C[C@@]2(C)[C@H]1CC[C@]2(O)C(=O)COC(=O)CCC(=O)OCCOCCOc1no[n+]([O-])c1S(=O)(=O)c1ccccc1
Activity (Mus musculus [1]): Active | Activity (Rattus norvegicus [19]): 0.1 mL | Activity (Rattus norvegicus [20]): 0.39 mL | Activity (Rattus norvegicus [21]): 0.74 mL | Activity (Rattus norvegicus [22]): 0.99 mL | Activity (Rattus norvegicus [23]): 1.12 mL | Activity (Rattus norvegicus [24]): 1.07 mL | Activity (Rattus norvegicus [25]): 0.13 mL | Activity (Rattus norvegicus [26]): 0.24 mL | Activity (Rattus norvegicus [27]): 0.56 mL | Activity (Rattus norvegicus [28]): 0.94 mL | Activity (Rattus norvegicus [29]): 0.95 mL | Activity (Rattus norvegicus [30]): 0.92 mL | Activity (Rattus norvegicus [31]): 0.12 mL | Activity (Rattus norvegicus [32]): 0.22 mL | Activity (Rattus norvegicus [33]): 0.41 mL | Activity (Rattus norvegicus [34]): 0.65 mL | Activity (Rattus norvegicus [35]): 0.8 mL | Activity (Rattus norvegicus [36]): 0.81 mL | Activity (Rattus norvegicus [37]): Dose-dependent effect | Activity (Rattus norvegicus [38]): Active | Activity (Osteoblast [8]): 1.54 U | Activity (Mus musculus [39]): 137.8 mmHg | Activity (Mus musculus [40]): 86.9 mmHg | Activity (Mus musculus [41]): 379.3 | Activity (Mus musculus [42]): 40.9 µmol/L | Activity (Mus musculus [43]): 144.5 mmHg | Activity (Mus musculus [44]): 97.8 mmHg | Activity (Mus musculus [45]): 360.3 | Activity (Mus musculus [46]): 31 µmol/L | Activity (Osteoblast [11]): 2.97 U | Activity (Osteoblast [12]): 2.24 U | Activity (Osteoblast [18]): 1.89 U
